ChEMBL document CHEMBL1154269, “Isolation and structural elucidation of euryjanicins B-D, proline-containing cycloheptapeptides from the Caribbean marine sponge Prosuberites laughlini” (2009)
Active and inactive are the calls of the source. No cut-off for these calls is given here. Where a SMILES comes first, the peptide text is derived from it.

What was measured:
Human alphaherpesvirus 1 = assay: Antiviral activity against HSV1; assay type: functional, organism-based
Influenza A virus = assay: Antiviral activity against Influenza A H5N1; assay type: functional, organism-based
West Nile virus = assay: Antiviral activity against WNV; assay type: functional, organism-based
IGROV-1 = assay: Cytotoxicity against human IGROV1 cells assessed as viable cells at 10 uM after 48 hrs by sulforhodamine B assay; assay type: functional; conditions: IGROV-1, 48 h, read-out: Activity
In short: (§1)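 Tested at a single high dose of 10−5 M across the full NCI 60 human cancer cell line panel. Read-out is percent growth of treated cells.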

Rift Valley fever virus = assay: Antiviral activity against Rift Valley fever virus; assay type: functional, organism-based
Plasmodium falciparum = assay: Antimalarial activity against Plasmodium falciparum W2 clone after 48 hrs by fluorescence microplate reader assay; assay type: functional, organism-based
[1] = system: Respiratory syncytial virus; assay: Antiviral activity against RSV A; assay type: functional, organism-based
LOX IMVI = assay: Cytotoxicity against human LOXIMVI cells assessed as viable cells at 10 uM after 48 hrs by sulforhodamine B assay; assay type: functional; conditions: read-out: Activity; in short: as §1
UO-31 = assay: Cytotoxicity against human UO31 cells assessed as viable cells at 10 uM after 48 hrs by sulforhodamine B assay; assay type: functional; conditions: UO-31, 48 h, read-out: Activity; in short: as §1
[2] = system: Mycobacterium tuberculosis; assay: Antituberculosis activity against Mycobacterium tuberculosis […] by alamar blue assay; assay type: functional, organism-based
Human alphaherpesvirus 2 = assay: Antiviral activity against HSV2; assay type: functional, organism-based
NCI-H522 = assay: Cytotoxicity against human NCI-H522 cells assessed as cell viability at 10 uM after 48 hrs by sulforhodamine B assay; assay type: functional; conditions: NCI-H522, 48 h, read-out: Activity; in short: as §1
Microglia = assay: Antiinflammatory activity in LPS-stimulated rat neonatal microglia assessed as inhibition of PMA-stimulated superoxide anion production; assay type: functional
Hepatitis B virus = assay: Antiviral activity against HBV; assay type: functional, organism-based
Influenza B virus = assay: Antiviral activity against Influenza B; assay type: functional, organism-based

Compound | Activity (Human alphaherpesvirus 1) | Activity (Influenza A virus) | Activity (West Nile virus) | viability at 10 µM (IGROV-1) | Activity (Rift Valley fever virus) | Activity (Plasmodium falciparum) | Activity [1] | viability at 10 µM (LOX IMVI) | viability at 10 µM (UO-31) | Activity [2] | Activity (Human alphaherpesvirus 2) | viability at 10 µM (NCI-H522) | Activity (Microglia) | Activity (Hepatitis B virus) | Activity (Influenza B virus)
CC[C@H](C)[C@@H]1NC(=O)[C@H]([C@@H](C)CC)NC(=O)[C@H]([C@@H](C)CC)NC(=O)[C@@H]2CCCN2C(=O)[C@H]([C@H](C)O)NC(=O)[C@@H]2CCCN2C(=O)[C@@H]2CCCN2C(=O)[C@H](CC(C)C)NC1=O [DOMINICIN] | inactive | inactive | inactive | 100% | inactive | inactive | inactive | 100% | 32.8% | inactive | inactive | 100% | inactive | inactive | inactive
CC(C)[C@@H]1NC(=O)[C@H](Cc2ccccc2)NC(=O)[C@@H]2CCCN2C(=O)[C@H]([C@@H](C)O)NC(=O)[C@H](C)NC(=O)[C@@H]2CCCN2C(=O)[C@@H]2CCCN2C1=O [EURYJANICIN B] (cyclo(ATPFVPP)) | inactive | inactive | inactive | 91.3% | inactive | inactive | inactive | 88.6% | 76.3% | inactive | inactive | 83.9% | inactive | inactive | inactive
CC[C@@H](C)[C@@H]1NC(=O)[C@@H]2CCCN2C(=O)[C@H](Cc2ccccc2)NC(=O)[C@H](CC(C)C)NC(=O)[C@@H]2CCCN2C(=O)[C@H]([C@H](C)CC)NC(=O)[C@H](CO)NC1=O [EURYJANICIN C] | inactive | inactive | inactive | 100% | inactive | inactive | inactive | 88% | 83.4% | inactive | inactive | 95.1% | inactive | inactive | inactive
CC[C@@H](C)[C@@H]1NC(=O)[C@@H]2CCCN2C(=O)[C@H](CO)NC(=O)[C@H](Cc2ccccc2)NC(=O)[C@H]([C@H](C)CC)NC(=O)[C@@H]2CCCN2C(=O)[C@H](Cc2ccccc2)NC1=O [EURYJANICIN D] | inactive | inactive | inactive | 100% | inactive | inactive | inactive | 87.6% | 82.7% | inactive | inactive | 94.6% | inactive | inactive | inactive
